pEC50, pKi: −log10 of the molar value.
Columns and labels:
[1] = target: T1, Cannabinoid receptor 1 (Homo sapiens, UniProt P21554); assay: Displacement of [3H]-CP55940 from human recombinant CB1 receptor expressed in CHO-K1 cell membrane measured after 3 hrs by scintillation spectrometry; format: cell membranes; settings: for Ki: read-out: pKi (converted); for pKi: read-out: Ki
[2] = target: T2, Cannabinoid receptor 2 (Homo sapiens, UniProt P34972); assay: Displacement of [3H]-CP55940 from human recombinant CB2 receptor expressed in CHO-K1 cell membrane measured after 3 hrs by scintillation spectrometry; format: cell membranes; settings: for Ki: read-out: pKi (converted); for pKi: read-out: Ki
[3] = target: T1, Cannabinoid receptor 1; assay: Displacement of [3H]-CP55940 from human recombinant CB1 receptor expressed in CHO-K1 cell membrane at 1 uM measured after 3 hrs by scintillation spectrometry; format: cell membranes
[4] = target: T2, Cannabinoid receptor 2; assay: Displacement of [3H]-CP55940 from human recombinant CB2 receptor expressed in CHO-K1 cell membrane at 1 uM measured after 3 hrs by scintillation spectrometry; format: cell membranes
[5] = target: T1, Cannabinoid receptor 1; assay: Agonist activity at human recombinant CB1 receptor expressed in CHO-K1 cell membrane assessed as increase in GTPgammaS binding at 1 uM pretreated for 30 mins followed by [35S]GTPgammaS addition for 90 mins by [35S]GTP-gammaS binding assay relative to CP55940; format: functional, cell membranes; settings: time 120.0 min
Outline: (§1)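 Membranes (5 μg) from PathHunter CHOK1 cells stably expressing hCB1 or hCB2 pre-incubated 30 min at room temperature with test ligand at 1 μM final, 1 μM GDP and 5 μg saponin in Tris-HCl pH 7.4, MgCl2, NaCl, EDTA, BSA, DTT. [35S]GTPγS (0.3 nM final) was then added for 90 min at 25 °C. Filtration on GF/B. Emax given relative to CP55,940 (100%), two experiments in duplicate.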

[6] = target: T2, Cannabinoid receptor 2; assay: Agonist activity at human recombinant CB2 receptor expressed in CHO-K1 cell membrane assessed as increase in GTPgammaS binding at 1 uM pretreated for 30 mins followed by [35S]GTPgammaS addition for 90 mins by [35S]GTP-gammaS binding assay relative to CP55940; format: functional, cell membranes; settings: filed as agonist, time 120.0 min; outline: as §1
[7] = target: T2, Cannabinoid receptor 2; assay: Agonist activity at human recombinant CB2 receptor expressed in CHO-K1 cell membrane assessed as increase in GTPgammaS binding pretreated for 30 mins followed by [35S]GTPgammaS addition for 90 mins by [35S]GTP-gammaS binding assay; format: functional, cell membranes
Outline: (§2)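 Concentration-response [35S]GTPγS binding on 5 μg hCB1 or hCB2 CHOK1 membranes. Ligand, 1 μM GDP and saponin pre-incubated 30 min at room temperature, then 0.3 nM [35S]GTPγS added for 90 min at 25 °C. Filtration read-out. Three experiments in duplicate.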

[8] = target: T1, Cannabinoid receptor 1; assay: Agonist activity at human recombinant CB1 receptor expressed in CHO-K1 cell membrane assessed as increase in GTPgammaS binding pretreated for 30 mins followed by [35S]GTPgammaS addition for 90 mins by [35S]GTP-gammaS binding assay; format: functional, cell membranes; outline: as §2

T1 sequence (P21554 whole entry): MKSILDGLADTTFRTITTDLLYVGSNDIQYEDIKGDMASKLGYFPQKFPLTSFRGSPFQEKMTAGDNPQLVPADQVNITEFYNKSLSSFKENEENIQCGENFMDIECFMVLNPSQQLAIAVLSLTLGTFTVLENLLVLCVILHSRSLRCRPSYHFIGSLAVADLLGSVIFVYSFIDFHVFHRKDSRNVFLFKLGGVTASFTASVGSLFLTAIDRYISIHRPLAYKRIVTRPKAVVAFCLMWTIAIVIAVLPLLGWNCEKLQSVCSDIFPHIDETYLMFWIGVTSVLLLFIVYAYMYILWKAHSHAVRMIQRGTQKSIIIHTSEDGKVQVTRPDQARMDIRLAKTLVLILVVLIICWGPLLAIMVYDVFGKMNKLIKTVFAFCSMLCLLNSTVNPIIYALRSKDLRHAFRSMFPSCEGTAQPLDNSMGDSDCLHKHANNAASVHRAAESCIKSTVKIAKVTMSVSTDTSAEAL
T2 sequence (P34972 whole entry): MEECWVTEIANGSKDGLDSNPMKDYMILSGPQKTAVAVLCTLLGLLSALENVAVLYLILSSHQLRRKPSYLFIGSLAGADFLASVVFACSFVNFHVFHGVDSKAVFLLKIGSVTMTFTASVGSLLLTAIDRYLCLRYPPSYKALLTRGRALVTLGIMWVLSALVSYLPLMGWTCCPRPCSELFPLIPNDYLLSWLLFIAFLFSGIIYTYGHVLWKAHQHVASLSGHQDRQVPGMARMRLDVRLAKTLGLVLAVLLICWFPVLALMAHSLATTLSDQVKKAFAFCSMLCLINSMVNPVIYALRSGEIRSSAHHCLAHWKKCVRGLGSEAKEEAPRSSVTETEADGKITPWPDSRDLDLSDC

SMILES	Ki [1] [nM]	Ki [2] [nM]	inhibition [3] [%]	inhibition [4] [%]	inhibition ([4]; filed as agonist) [%]	other results
CCCCC(C)(C)c1cc(O)c2cc(Cc3ccccc3)c(=O)oc2c1	> 1000	> 1000	12	24	–	–
CCCCCc1cc(O)c2cc(Cc3ccccn3)c(=O)oc2c1	> 1000	> 1000	–	–	–	–
CCCCC1(c2cc(OC)c3cc(Cc4cccnc4)c(=O)oc3c2)CCCCC1	> 1000	> 1000	6	11	–	–
CCCCC(C)(C)c1cc(O)c2cc(Cc3ccccc3O)c(=O)oc2c1	> 1000	> 1000	24	37	–	–
CCCCC(C)(C)c1cc(OC)c2cc(Cc3ccccc3)c(=O)oc2c1	–	> 1000	–	39	–	pKi [1]: 6.31; inhibition ([3]; filed as agonist): > 50%
CCCCCc1cc(OC)c2cc(Cc3cccnc3)c(=O)oc2c1	–	–	–	–	> 50	pKi [1]: 6.77; pKi [2]: 7.25; inhibition ([3]; filed as agonist): > 50%; Emax ([5]; filed as agonist): 40%; Emax [6]: 40%
CCCCC1(c2cc(OC)c3cc(Cc4ccccn4)c(=O)oc3c2)CCCCC1	> 1000	> 1000	–	12	–	inhibition ([3]; filed as agonist): 47%
CCCCC1(c2cc(O)c3cc(-c4ccccc4O)c(=O)oc3c2)CCCC1	> 1000	> 1000	–	-2	–	–
CCCCC1(c2cc(OC)c3cc(Cc4ccncc4)c(=O)oc3c2)CCCC1	> 1000	> 1000	28	9	–	–
CCCCC1(c2cc(OC)c3cc(CC)c(=O)oc3c2)CCCC1	> 1000	> 1000	33	0	–	–
CCCCc1cc2c(O)cc(C3(CCCC)CCCC3)cc2oc1=O	1000	–	–	–	> 50	pKi [2]: 7.86; inhibition ([3]; filed as agonist): 50%; Emax [6]: 85%; pEC50 [7]: 7.74
CCCCC1(c2cc(OC)c3cc(-c4ccc(C(F)(F)F)cc4)c(=O)oc3c2)CCCC1	> 1000	> 1000	3	-4	–	–
CCCCC1(c2cc(OC)c3cc(C)c(=O)oc3c2)CCCC1	> 1000	> 1000	16	1	–	–
CCCCC1(c2cc(OC)c3cc(C)c(=O)oc3c2)CCCCC1	> 1000	> 1000	9	–	–	–
CCCCCCC(C)(C)c1cc(OC)c2cc(Cc3ccccc3)c(=O)oc2c1	–	–	–	–	> 50	inhibition ([3]; filed as agonist): > 50%
CCCCC1(c2cc(O)c3cc(CCC)c(=O)oc3c2)CCCCC1	–	–	–	–	> 50	pKi [1]: 6.80; pKi [2]: 8.19; inhibition ([3]; filed as agonist): > 50%; Emax [5]: 23%; Emax [6]: 62%; pEC50 [8]: 5.95; pEC50 [7]: 8.35
CCCCC1(c2cc(O)c3cc(C)c(=O)oc3c2)CCCC1	> 1000	1000	-10	–	49	–
CCCCCCC(C)(C)c1cc(O)c2cc(Cc3ccccc3O)c(=O)oc2c1	–	–	–	–	> 50	inhibition ([3]; filed as agonist): > 50%
CCCCC1(c2cc(O)c3cc(CCC)c(=O)oc3c2)CCCC1	> 1000	–	–	–	> 50	pKi [2]: 7.73; inhibition ([3]; filed as agonist): 47%; Emax [6]: 91%
CCCCC1(c2cc(OC)c3cc(-c4ccccc4C)c(=O)oc3c2)CCCC1	> 1000	> 1000	–	–	–	–
CCCCC1(c2cc(O)c3cc(C)c(=O)oc3c2)CCCCC1	> 1000	–	19	–	> 50	pKi [2]: 6.97; Emax [6]: 66%
CCCCC1(c2cc(O)c3cc(Cc4ccccn4)c(=O)oc3c2)CCCC1	> 1000	> 1000	34	–	44	–
CCCCC1(c2cc(OC)c3cc(Cc4ccncc4)c(=O)oc3c2)CCCCC1	> 1000	> 1000	26	3	–	–
CCCCC1(c2cc(OC)c3cc(-c4ccccc4OC)c(=O)oc3c2)CCCC1	> 1000	> 1000	-10	–	–	–
CCCCCCC(C)(C)c1cc(OC)c2cc(Cc3ccccc3OC)c(=O)oc2c1	–	–	–	–	> 50	inhibition ([3]; filed as agonist): > 50%
CCCCC1(c2cc(O)c3cc(Cc4ccccn4)c(=O)oc3c2)CCCCC1	> 1000	–	-7	–	> 50	pKi [2]: 7.14; Emax [6]: 68%; pEC50 [7]: 7.38

SMILES	Ki [1] [nM]	Ki [2] [nM]	inhibition [3] [%]	inhibition [4] [%]	inhibition ([4]; filed as agonist) [%]	other results
CCCCCc1cc(O)c2cc(Cc3ccncc3)c(=O)oc2c1	> 1000	> 1000	–	-5	–	–
CCCCc1cc2c(OC)cc(C3(CCCC)CCCCC3)cc2oc1=O	> 1000	> 1000	–	2	–	–
CCCCc1cc2c(OC)cc(C3(CCCC)CCCC3)cc2oc1=O	> 1000	> 1000	15	-1	–	–
CCCCCc1cc(OC)c2cc(Cc3ccncc3)c(=O)oc2c1	> 1000	> 1000	0	11	–	–
CCCCCCC(C)(C)c1cc(O)c2cc(Cc3ccccc3C(F)(F)F)c(=O)oc2c1	1000	> 1000	–	–	42	inhibition ([3]; filed as agonist): 49%
CCCCCCC(C)(C)c1cc(O)c2cc(Cc3ccccc3)c(=O)oc2c1	–	–	–	–	> 50	inhibition ([3]; filed as agonist): > 50%
CCCCC(C)(C)c1cc(OC)c2cc(Cc3ccccc3OC)c(=O)oc2c1	–	–	–	–	> 50	pKi [1]: 6.71; pKi [2]: 6.64; inhibition ([3]; filed as agonist): > 50%
CCCCC1(c2cc(O)c3cc(CC)c(=O)oc3c2)CCCCC1	> 1000	–	39	–	> 50	pKi [2]: 7.41; Emax [6]: 65%
CCCCCc1cc(O)c2cc(Cc3cccnc3)c(=O)oc2c1	> 1000	> 1000	–	–	–	–
CCCCC1(c2cc(OC)c3cc(CCC)c(=O)oc3c2)CCCCC1	> 1000	> 1000	18	-4	–	–
CCCCC1(c2cc(O)c3cc(-c4ccccc4C)c(=O)oc3c2)CCCC1	> 1000	> 1000	4	–	43	–
CCCCC1(c2cc(OC)c3cc(Cc4cccnc4)c(=O)oc3c2)CCCC1	> 1000	> 1000	29	–	40	–
CCCCC1(c2cc(O)c3cc(Cc4ccncc4)c(=O)oc3c2)CCCC1	> 1000	> 1000	–	21	–	–
CCCCC1(c2cc(OC)c3cc(Cc4ccccn4)c(=O)oc3c2)CCCC1	> 1000	> 1000	29	20	–	–
CCCCCCC(C)(C)c1cc(OC)c2cc(Cc3ccccc3C(F)(F)F)c(=O)oc2c1	> 1000	> 1000	26	3	–	–
CCCCC1(c2cc(OC)c3cc(CC)c(=O)oc3c2)CCCCC1	> 1000	> 1000	6	-1	–	–
CCCCCCC(C)(C)c1cc(O)c2cc(Cc3ccccc3C)c(=O)oc2c1	> 1000	–	–	–	> 50	pKi [2]: 6.65; inhibition ([3]; filed as agonist): 47%
CCCCC1(c2cc(O)c3cc(CC)c(=O)oc3c2)CCCC1	> 1000	–	34	–	> 50	pKi [2]: 7.22; Emax [6]: 87%
CCCCC1(c2cc(O)c3cc(Cc4cccnc4)c(=O)oc3c2)CCCC1	> 1000	–	19	–	> 50	pKi [2]: 6.51; Emax [6]: 82%
CCCCC(C)(C)c1cc(OC)c2cc(Cc3ccccc3C)c(=O)oc2c1	–	> 1000	–	32	–	pKi [1]: 6.66; inhibition ([3]; filed as agonist): > 50%
CCCCC1(c2cc(OC)c3cc(-c4ccccc4)c(=O)oc3c2)CCCC1	> 1000	> 1000	34	-8	–	–
CCCCC1(c2cc(O)c3cc(Cc4ccncc4)c(=O)oc3c2)CCCCC1	> 1000	> 1000	5	–	46	–
CCCCC1(c2cc(OC)c3cc(CCC)c(=O)oc3c2)CCCC1	> 1000	> 1000	32	38	–	–
CCCCC(C)(C)c1cc(O)c2cc(Cc3ccccc3C)c(=O)oc2c1	> 1000	> 1000	30	–	41	–
CCCCC1(c2cc(O)c3cc(-c4ccccc4)c(=O)oc3c2)CCCC1	> 1000	> 1000	–	–	–	–
CCCCC1(c2cc(O)c3cc(-c4ccc(C(F)(F)F)cc4)c(=O)oc3c2)CCCC1	> 1000	> 1000	–	-10	–	–
